Results: ChEMBL document CHEMBL5053517, “Design, synthesis, and antiviral activity of phenylalanine derivatives as HIV-1 capsid inhibitors” (Bioorg Med Chem, 2021)
pEC50, pKd: −log10 of the molar value.

Experiments:
[1] = test system: Human immunodeficiency virus 1; experiment: Antiviral activity against HIV1 NL4-3 expressing NanoLuc-sec infected in human MT4 cells assessed as reduction in viral replication measured after 3 days by bright Glo-luciferase reporter gene assay; format: functional, organism-based; conditions: Human immunodeficiency virus 1, NL4-3, MT4, 72 h
In short: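 MT-4 cells (1 × 10⁵ cells/mL) infected with 200 TCID50 HIV-1 NL4–3 Nanoluc-sec across a range of compound concentrations. Incubation ran 3 days at 37°C, 5% CO₂, over multiple replication rounds. Luminescence was read after Bright Glo addition. EC₅₀ is the concentration giving 50% lower luciferase RLU than virus-control wells.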

MT4 = experiment: (§1) Cytotoxicity against human MT4 cells assessed as reduction in cell viability incubated for 3 days by XTT assay; format: cell-based; conditions: mt4, 72 h, time 3 day
In short: (§2)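 Uninfected MT-4 cells were cultured with various compound concentrations at 37°C, 5% CO₂ for three days, in parallel with the antiviral assay. XTT was added, and absorbance at 450 nm was read four hours later. CC₅₀ is the concentration giving 50% loss of cell viability.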

[2] = Selectivity index, ratio of CC50 for cytotoxicity against human MT4 cells to EC50 for antiviral activity against HIV1 infected in human MT4 cells; format: toxicity, cell-based; conditions: read-out: Ratio CC50/EC50
In short: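 SI is CC₅₀/EC₅₀. For EC₅₀, MT-4 cells (1 × 10⁵ cells/mL) were infected with 200 TCID50 HIV-1 NL4-3 Nanoluc-sec with graded compound concentrations, held 3 days at 37°C, 5% CO₂, and read by luminescence; EC₅₀ is 50% luciferase reduction versus virus control. For CC₅₀, uninfected MT-4 cells were run in parallel for 3 days with an XTT read-out at 450 nm.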

[3] = Binding affinity to HIV1 capsid protein hexamer assessed as dissociation constant by SPR analysis; set-up: species or system Human immunodeficiency virus 1
In short: (§3)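 SPR at 25 °C on amine-coupled GLH chips, with protein at 500 μg/ml in 10 mM sodium acetate pH 5.5. Running buffer was 20 mM sodium phosphate, 150 mM NaCl, 0.005% Tween 20, pH 7.4, plus 3% DMSO for compound dilutions. One-shot kinetics used 100 μL/min, 1 min association and 5 min dissociation. Responses were reference-subtracted, run three times, and KD taken from a one-site binding model.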

[4] = Binding affinity to HIV1 capsid protein monomer assessed as dissociation constant by SPR analysis; set-up: species or system Human immunodeficiency virus 1; in short: as §3
[5] = as §1; format: cell-based; conditions: MT4 cells, time 3 day; in short: as §2

## COc1ccc(N(C)C(=O)[C@H](Cc2ccccc2)NC(=O)c2cccc(S(=O)(=O)N3CCSCC3)c2)cc1
[1]
  pEC50: 5.30
MT4
  CC50: > 9.33 µM
[2]
  selectivity ratio: > 1.84

## COc1ccc(N(C)C(=O)[C@H](Cc2ccccc2)NC(=O)c2cccc(NS(=O)(=O)c3ccc(OC(F)(F)F)cc3)c2)cc1
[1]
  pEC50: < 5.10
MT4
  CC50: > 7.97 µM

## COc1ccc(N(C)C(=O)[C@H](Cc2ccccc2)NS(=O)(=O)CC(=O)Nc2ccc(C#N)cc2)cc1
[1]
  pEC50: 5.09
MT4
  CC50: > 9.87 µM
[2]
  selectivity ratio: > 1.22

## COc1ccc(N(C)C(=O)[C@H](Cc2ccccc2)NC(=O)c2cccc(S(=O)(=O)Nc3ccc(C(F)(F)F)cc3)c2)cc1
[1]
  pEC50: < 5.09
MT4
  CC50: > 8.17 µM

## COc1ccc(N(C)C(=O)[C@H](Cc2ccccc2)NC(=O)c2cccc(S(=O)(=O)N3CCc4cc([N+](=O)[O-])ccc43)c2)cc1
[1]
  pEC50: < 5.09
MT4
  CC50: > 8.13 µM

## COc1ccc(N(C)C(=O)CS(=O)(=O)N[C@@H](Cc2ccccc2)C(=O)N(C)c2ccc(OC)cc2)cc1
[1]
  pEC50: 5.29
MT4
  CC50: > 9.51 µM
[2]
  selectivity ratio: > 1.85
[3]
  pKd: 5.32
[4]
  pKd: 4.80

## COc1ccc(N(C)C(=O)[C@H](Cc2ccccc2)NC(=O)c2cccc(S(=O)(=O)Nc3cc(F)cc(F)c3)c2)cc1
[1]
  pEC50: < 5.06
MT4
  CC50: > 8.63 µM

## COc1ccc(N(C)C(=O)[C@H](Cc2ccccc2)NC(=O)c2cccc(NS(=O)(=O)c3cc(F)cc(F)c3)c2)cc1
[1]
  pEC50: < 5.06
MT4
  CC50: > 8.63 µM

## COc1ccc(N(C)C(=O)c2cccc(S(=O)(=O)N[C@@H](Cc3ccccc3)C(=O)N(C)c3ccc(OC)cc3)c2)cc1
[1]
  pEC50: < 5.07
MT4
  CC50: > 8.51 µM

## COc1ccc(N(C)C(=O)[C@H](Cc2ccccc2)NC(=O)c2cccc(S(=O)(=O)N(C)c3ccc(OC)cc3)c2)cc1
[1]
  pEC50: 5.28
MT4
  CC50: > 8.51 µM
[2]
  selectivity ratio: > 1.61

## COc1ccc(N(C)C(=O)[C@H](Cc2ccccc2)NS(=O)(=O)c2cccc(C(=O)Nc3ccc4ncsc4c3)c2)cc1
[1]
  pEC50: < 5.08
MT4
  CC50: > 8.32 µM

## COc1ccc(N(C)C(=O)[C@H](Cc2ccccc2)NS(=O)(=O)CC(=O)N2CCc3cc(OC)ccc32)cc1
[1]
  pEC50: < 5.03
MT4
  CC50: > 9.3 µM

## COc1ccc(N(C)C(=O)[C@H](Cc2ccccc2)NS(=O)(=O)CC(=O)N2CCc3cc([N+](=O)[O-])ccc32)cc1
[1]
  pEC50: < 5.04
[5]
  CC50 at 72 h: > 9.05 µM

## COc1ccc(N(C)C(=O)[C@H](Cc2ccccc2)NC(=O)c2cccc(S(=O)(=O)N3CCc4cc(OC)ccc43)c2)cc1
[1]
  pEC50: < 5.08
MT4
  CC50: > 8.34 µM

## COc1ccc(N(C)C(=O)[C@H](Cc2ccccc2)NS(=O)(=O)CC(=O)Nc2ccc3ncsc3c2)cc1
[1]
  pEC50: < 5.03
MT4
  CC50: > 9.28 µM

## COc1ccc(N(C)C(=O)[C@H](Cc2ccccc2)NC(=O)C(=O)N2CCc3cc(OC)ccc32)cc1
[1]
  pEC50: < 4.99
MT4
  CC50: > 10.3 µM

## COc1ccc(N(C)C(=O)[C@H](Cc2ccccc2)NS(=O)(=O)c2cccc(C(=O)NC3CC3)c2)cc1
[1]
  pEC50: < 5.01
MT4
  CC50: > 9.85 µM

## COc1ccc(N(C)C(=O)[C@H](Cc2ccccc2)NS(=O)(=O)CC(=O)Nc2cc(F)cc(F)c2)cc1
[1]
  pEC50: < 5.02
MT4
  CC50: > 9.66 µM

## COc1ccc(N(C)C(=O)[C@H](Cc2ccccc2)NC(=O)c2cccc(NS(=O)(=O)c3ccc(F)cc3)c2)cc1
[1]
  pEC50: < 5.05
MT4
  CC50: > 8.91 µM

## COc1ccc(N(C)C(=O)[C@H](Cc2ccccc2)NC(=O)c2cccc(S(=O)(=O)N3CCc4cc(N)ccc43)c2)cc1
[1]
  pEC50: 5.59
MT4
  CC50: > 8.55 µM
[2]
  selectivity ratio: > 3.33
[3]
  pKd: 5.38
[4]
  pKd: 4.93

## COc1ccc(N(C)C(=O)[C@H](Cc2ccccc2)NC(=O)C(=O)Nc2ccc([N+](=O)[O-])cc2)cc1
[1]
  pEC50: < 4.98

## COc1ccc(N(C)C(=O)[C@H](Cc2ccccc2)NC(=O)C(=O)Nc2cc(F)cc(F)c2)cc1
[1]
  pEC50: < 5.06
MT4
  CC50: > 8.81 µM

## COc1ccc(N(C)C(=O)[C@H](Cc2ccccc2)NS(=O)(=O)c2cccc(C(=O)N3CCc4ccncc43)c2)cc1
[1]
  pEC50: < 5.06
[5]
  CC50 at 72 h: > 8.76 µM

## COc1ccc(N(C)C(=O)C(=O)N[C@@H](Cc2ccccc2)C(=O)N(C)c2ccc(OC)cc2)cc1
[1]
  pEC50: < 4.98
MT4
  CC50: > 10.5 µM

## COc1ccc(N(C)C(=O)[C@H](Cc2ccccc2)NC(=O)c2cccc(S(=O)(=O)N(C)C)c2)cc1
[1]
  pEC50: 5.06
MT4
  CC50: > 10.1 µM
[2]
  selectivity ratio: > 1.12

## COc1ccc(N(C)C(=O)[C@H](Cc2ccccc2)NC(=O)C(=O)N2CCc3cc([N+](=O)[O-])ccc32)cc1
[1]
  pEC50: < 5.00
MT4
  CC50: > 9.95 µM

## COc1ccc(N(C)C(=O)[C@H](Cc2ccccc2)NC(=O)c2cccc(S(=O)(=O)N3CCCCC3)c2)cc1
[1]
  pEC50: 5.31
[5]
  CC50 at 72 h: > 9.03 µM
[2]
  selectivity ratio: > 1.86

## COc1ccc(N(C)C(=O)[C@H](Cc2ccccc2)NC(=O)c2cccc(S(=O)(=O)N3CCc4ccccc43)c2)cc1
[1]
  pEC50: < 5.06
MT4
  CC50: > 8.78 µM

## COc1ccc(N(C)C(=O)[C@H](Cc2ccccc2)NC(=O)C(=O)Nc2ccc3ncsc3c2)cc1
[1]
  pEC50: < 4.99
MT4
  CC50: > 10.2 µM

## COc1ccc(N(C)C(=O)[C@H](Cc2ccccc2)NC(=O)C(=O)Nc2ccc(C#N)cc2)cc1
[1]
  pEC50: < 4.96
MT4
  CC50: > 11 µM

## COc1ccc(N(C)C(=O)[C@H](Cc2ccccc2)NS(=O)(=O)CC(=O)n2ncc3ccccc32)cc1
[1]
  pEC50: < 5.01
MT4
  CC50: > 9.87 µM

## COc1ccc(N(C)C(=O)[C@H](Cc2ccccc2)NS(=O)(=O)c2cccc(C(=O)N3CCOCC3)c2)cc1
[1]
  pEC50: < 5.03
MT4
  CC50: > 9.3 µM
